Screens deposited in PubChem BioAssay by Broad Institute.
SIRT5 block – sirtuin-5 (human) deacylase inhibition | AID 652115 | Q9NXA8 | inhibition, % at 15 µM | Purified SirT5, succinyl-peptide AMC, trypsin-coupled fluorescence | 330,000 compounds, 1.1% hits; in the data active means inhibition above about 15%; inconclusive means no clear call, values can overlap the other calls
Target sequence (Q9NXA8 whole entry, looked up): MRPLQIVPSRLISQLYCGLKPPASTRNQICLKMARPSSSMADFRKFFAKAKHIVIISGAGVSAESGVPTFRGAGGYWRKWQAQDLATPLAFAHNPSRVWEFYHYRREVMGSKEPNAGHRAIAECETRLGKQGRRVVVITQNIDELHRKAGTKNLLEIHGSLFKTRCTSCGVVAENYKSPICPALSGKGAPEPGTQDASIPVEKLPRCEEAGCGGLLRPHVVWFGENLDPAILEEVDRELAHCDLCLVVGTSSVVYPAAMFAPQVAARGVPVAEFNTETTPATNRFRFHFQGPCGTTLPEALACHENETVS
ERp5 inh – ERp5 (human) disulfide isomerase inhibition; Q15084; ERp5 insulin aggregation, absorbance 650 nm, 90 min; inhibition, % at 9.99 µM; 350,000 compounds, 0.05% hits;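 active means mean replicate inhibition above about 25%, with every replicate also reaching it, limit read from the data, passing the limit was not always enough; inconclusive means only one of those two criteria met; inactive means neither criterion met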
MLL AF4-AF9 inh – inhibitors of human MLL-AF4/AF9 interaction. AID 651704. 350,000 compounds, 0.47% hits. inhibition, % at 10 µM. AlphaScreen, biotin-AF4 peptide binding to FLAG-AF9;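 active means every replicate reaching a set inhibition limit, whatever the replicate mean, cut at about 25% in these data; inconclusive means mean inhibition reaches that limit but some replicates miss it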;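 further: 0% = plate neutral control median and 100% = total signal loss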
PDI turbidity – blocks human protein disulfide isomerase activity. AID 588391. 350,000 compounds, 0.052% hits. inhibition, % at 10 µM. PDI insulin aggregation turbidity, A650, 90 min;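 active means mean inhibition across replicates of 30% or more, whatever share of single replicates reach that level; inconclusive means mean inhibition below 30% while every single replicate reaches 30%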
FN deposit inh – fibronectin deposition inhibition | AH1F fibroblasts, Alexa488-fibronectin deposition fluorescence, overnight | inhibition, % at 12.6 µM | 350,000 compounds, 0.086% hits | AID 743247;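 active means mean inhibition across replicates of 30% or more, regardless of how many single replicates reach that level; inconclusive means mean under 30% yet at least half of replicates reach 30%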;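 further: positive control wells lacked labelled fibronectin entirely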
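Measured by – fluorescence 485/525 nm · System – AH1F fibroblast monolayer, labelled fibronectin deposition · Amount – 10000 cells per well · Buffer or medium – serum-reduced DMEM (2% serum) · Doses – single dose, pinned · Also added – fluorescent fibronectin at 24 nM final · Schedule – 1 h cell attachment, overnight exposure to compound and label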
Active calls of the source: *; ? = inconclusive; nt = no result given; ! = a repeat was not active. In the library only some 1.3% were active in any assay of this set; here they are far more common.

SMILES | SIRT5 block | ERp5 inh | MLL AF4-AF9 inh | PDI turbidity | FN deposit inh
Cc1cccc(NC(=O)C2CCN(S(=O)(=O)c3cccs3)CC2)n1 | nt | nt | nt | -5 | 1
CCCNC(=O)N1CC2(C1)[C@H](c1ccccc1)[C@H](CO)N2Cc1cccc(F)c1 | 24* | 0 | -1 | nt | nt
COc1ccc(Nc2n[nH]c(N)c2C(N)=O)cc1 | 0 | 0 | 29* | 1 | 8
O=C(Nc1cccc(S(=O)(=O)NC2=NCCC2)c1)c1ccccc1 | -1 | -5 | 1 | 7 | -2
CC1=C(C(=O)N(C(C)C)C(C)C)CC(CC(=O)NCCCN(C)C)C(=O)N1CCC1=CCCCC1 (stereo unspecified) | 23* | -4 | 0 | nt | 0
CCOc1ccc(Nc2nc3cc(S(=O)(=O)CC)ccc3o2)cc1 | 18* | -3 | -11 | 11 | 5
C[C@@H]1CN([C@@H](C)CO)C(=O)c2cc(C#CCc3ccccc3)cnc2O[C@H]1CN(C)Cc1ccccc1 | 3 | -1 | 10 | nt | nt
O=C(CC1C(=O)NCCN1C(=O)Nc1ccccc1)Nc1cc(Cl)cc(Cl)c1 (stereo unspecified) | 0 | -6 | 3 | 0 | 10
CCN(CC)c1ccc(NC(=S)NC(=O)C2CCC2)cc1 | -2 | 4 | 26* | 12 | nt
C[C@H]1CN([C@@H](C)CO)C(=O)c2cccc(NC(=O)CCCCCC(=O)Nc3ccccc3N)c2O[C@@H]1CN(C)Cc1ccc(Oc2ccccc2)cc1 | 24* | -1 | 0 | nt | nt
O=C(c1cccc(F)c1)N1CCCC(C(=O)N2CCCCC2)C1 (stereo unspecified) | 22* | -3 | -6 | 5 | -4
Clc1ccc(-n2nnnc2SCc2cn3ccccc3n2)cc1 | nt | nt | nt | -2 | nt
N=c1c(C(=O)NCC2CCCO2)cc2c(=O)n3ccccc3nc2n1C1CCCC1 (stereo unspecified) | -135 | -1 | -1 | 14 | 4
COc1cc2[nH]c(C(=O)N3CCN(c4ccc(F)cc4)CC3)cc2c(OC)c1OC | -4 | 6 | -1 | 11 | 1
C[C@H]1CN([C@@H](C)CO)C(=O)Cc2cc(NS(=O)(=O)c3ccc(F)cc3)ccc2O[C@H]1CN(C)CC1CCCCC1 | 17* | 0 | 0 | nt | nt
CN1C(=O)c2cc(NC(=O)C3CCCCC3)ccc2OC[C@H]2O[C@H](CC(=O)NC3CCCC3)CC[C@@H]21 | nt | nt | nt | nt | 3
O=C(NC1CCCCC1)[C@@H]1[C@@H](CO)[C@@H]2Cn3c(cccc3=O)[C@@H]2N1CC1CCCC1 | 21* | 0 | -1 | nt | nt
C#CCOCCOCCOCCNc1nc(N2CCOCC2)nc(N2CCN(C(=O)[C@H](CCCCN)n3cc([C@@H](N)C(C)CC)nn3)CC2)n1 (stereo partly specified) | 8 | 6 | 2 | -2 | 0
O=C(O)CCNC(=O)c1ccc(NC(=O)Cc2ccc(Cl)cc2)cc1 | 26* | 11 | 0 | 2 | 12
COc1ccc(NC(=O)Nc2ccc3c(c2)CC(=O)N([C@H](C)CO)C[C@H](C)[C@@H](CN(C)Cc2ccc(Oc4ccccc4)cc2)O3)cc1 | 23* | 0 | 3 | nt | nt
Cc1noc(C)c1COc1ccc(C(=O)NNC(=O)c2ccccc2)cc1 | -7 | 0 | -11 | -9 | 14
O=C(N/N=C/c1ccc[nH]1)c1ccccc1OCc1ccc(F)cc1 | 22* | 0 | -15 | 4 | -2
COc1ccc(-c2ccccc2)cc1NC(=O)c1cccs1 | 16* | 3 | -4 | -2 | -6
C[C@@H]1CN([C@H](C)CO)C(=O)c2cc(NS(=O)(=O)c3ccccc3)ccc2O[C@@H](C)CCCCO[C@@H]1CN(C)Cc1ccc(Cl)c(Cl)c1 | 15*! | -7 | 0 | nt | -2
Cc1cccc2c(N=O)c(O)n(CCc3ccccc3)c12 | 16* | 5 | 7 | 4 | 20
SMILES | SIRT5 block | ERp5 inh | MLL AF4-AF9 inh | PDI turbidity | FN deposit inh
O=C(NCCS(=O)(=O)NC1CCCCC1)c1ccccc1 | -4 | 4 | -1 | 9 | -4
C[C@@H]1CN([C@@H](C)CO)C(=O)Cc2cc(NS(=O)(=O)c3ccc(Cl)cc3)ccc2O[C@H]1CN(C)Cc1ccc(Cl)c(Cl)c1 | 26* | -2 | -1 | nt | 8
CN(C)N=Nc1ccc(S(N)(=O)=O)cc1 | -1 | 5 | 1 | 10 | nt
CCC(=O)Nc1cccc(NC(=O)c2cc3ccccc3o2)c1 | nt | nt | nt | 2 | nt
CCOCCCNC(=O)c1ccc(Cn2c(=O)[nH]c3ccsc3c2=O)cc1 | 2 | 1 | 4 | -3 | 7
COc1cccc(CN(C)CCCn2cnc3c(SC)ncnc32)c1 | 15* | 5 | -4 | 2 | 2
C[C@@H]1CN([C@H](C)CO)C(=O)c2cc(NC(=O)c3ccncc3)ccc2O[C@@H](C)CCCCO[C@@H]1CN(C)C(=O)Nc1cccc2ccccc12 | 4 | nt | -13 | nt | nt
Cc1ccc(S(=O)(=O)N(C)C[C@H]2Oc3ncc(-c4ccncc4)cc3C(=O)N([C@@H](C)CO)C[C@@H]2C)cc1 | 32* | -8 | 0 | nt | -5
Cc1ccc(S(=O)(=O)N(C)C[C@H]2OCCCC[C@H](C)Oc3ccc(NS(=O)(=O)c4ccccc4)cc3C(=O)N([C@@H](C)CO)C[C@H]2C)cc1 | 23* | 1 | 2 | nt | -8
COc1ccc(OCCc2nnc(N)s2)cc1 | nt | nt | nt | 2 | -1
Cc1oc2cc(OC(C)C(=O)O)ccc2c(=O)c1Oc1ccccc1 (stereo unspecified) | nt | nt | nt | -6 | 5
Cc1ccc(NC(=O)CCCCCC2NC(=O)NC2C)cc1 (stereo unspecified) | 3 | 1 | 97* | -5 | nt
COc1cccc(CN(C)CCCn2ccc(NC(=O)OCc3ccccc3)nc2=O)c1 | -1 | -4 | 7 | 6 | -6
CCOc1ccc(CNC(c2ccccc2)c2ccccc2)cc1 | -9 | 3 | -5 | -5 | -1
CCCN1CCC2(CC1)CN(Cc1ccc3c(c1)OCO3)[C@H](CO)c1[nH]c3cc(OC)ccc3c12 | 2 | -7 | 30* | nt | 8
CCC(=O)Nc1cc(-c2nn(C)c(=O)c3ccccc23)ccc1N1CCCCC1 | nt | nt | nt | -3 | -2
CSc1ncccc1C(=O)N(C)CC(=O)Nc1ccc(Cl)cc1 | 0 | 5 | -9 | -18 | 2
CC(C)(C)NNC(=S)Nc1cccc(F)c1 | -6 | nt | -1 | 0 | 6
C#CCn1c(=NC(=O)c2ccco2)sc2cccc(Cl)c21 | 12 | -1 | 31* | 4 | -5
CC(C)C#Cc1cnc2c(c1)C(=O)N([C@@H](C)CO)C[C@H](C)[C@@H](CN(C)C(=O)c1ccccc1F)O2 | -2 | 1 | -1 | nt | -7
CC/C(=N\NC(=O)c1ccc(Br)cc1)c1ccccc1 | -1 | -49 | -13 | 16 | nt
